# Assays:
# p110α = conditions: cited from earlier work
# CYP3A5 = CYP3A5 (Homo sapiens, UniProt P20815); experiment: Inhibition of CYP3A5; type: biochemical; conditions: PI-103 1, 10 and 100 μM
# In short: (§1)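 Recombinant human CYPs at 0.05 mg mL−1 protein, each with its probe substrate near Km: ethoxyresorufin 1 μM (CYP1A1), phenacetin 100 μM (CYP1A2), nifedipine 40 μM (CYP3A4, 3A5). Incubated at 37 °C without (control) or with test compound at 1, 10 and 100 μM. Supernatant analysed by UHPLC-TQD-MS; activity relative to control; triplicate.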
# DNA-PK = conditions: cited from earlier work
# UGT2B15 = UGT2B15 (Homo sapiens, UniProt P54855); experiment: Inhibition of UGT2B15; type: biochemical; conditions: PI-103 1, 10 and 100 μM
# In short: (§2)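 Recombinant human UGTs screened with probe substrates: β-estradiol for UGT1A1, propofol for 1A9, and 4-methylumbelliferone for 1A3, 1A6, 1A7, 1A8, 1A10, 2B4, 2B7, 2B10, 2B15 and 2B17. Incubated at 37 °C without (control) or with test compound at 1, 10 or 100 μM. Glucuronide formation measured relative to control; triplicate.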
# CYP3A4 = CYP3A4 (Homo sapiens, UniProt P08684); experiment: Inhibition of CYP3A4; type: biochemical; conditions: PI-103 1, 10 and 100 μM
# In short: as §1
# UGT1A9 = UGT1A9 (Homo sapiens, UniProt O60656); experiment: Inhibition of UGT1A9; type: biochemical
# In short: as §2
# UGT1A6 = UGT1A6 (Homo sapiens, UniProt P19224); experiment: Inhibition of UGT1A6; type: biochemical
# In short: as §2
# UGT2B4 = UGT2B4 (Homo sapiens, UniProt P06133); experiment: Inhibition of UGT2B4; type: biochemical; conditions: PI-103 1, 10 and 100 μM
# In short: as §2
# p110δ = conditions: cited from earlier work
# UGT1A4 = UGT1A4 (Homo sapiens, UniProt P22310); experiment: Activation of UGT1A4; type: biochemical
# In short: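 Recombinant human UGT1A4 with trifluoperazine (TFP) as substrate for N-glucuronidation, at various TFP concentrations with or without test compound. Triplicate. Data fitted to a mechanistic two-site model assuming a reaction site and an allosteric site.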
# UGT2B17 = UGT2B17 (Homo sapiens, UniProt O75795); experiment: Inhibition of UGT2B17; type: biochemical; conditions: PI-103 1, 10 and 100 μM
# In short: as §2
# HeLa cells = experiment: Toxicity of PI-103 in HeLa cells; type: cell-based, human; conditions: within the experimental concentrations (maximal 5 μM)
# BCRP = BCRP (Homo sapiens, UniProt Q9UNQ0); experiment: M2 excretion in HeLa1A9 cells after shRNA knock-down of BCRP; type: cell-based
# In short: (§3)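 shRNA plasmid against BCRP, MRP1, MRP3 or MRP4 transfected into UGT1A9-expressing HeLa cells, then exposed to 5 μM test compound in HBSS. Medium sampled at 30–120 min with replacement; cells collected at 120 min. UHPLC gave extracellular and intracellular glucuronide, excretion rate, efflux clearance (excretion rate/intracellular concentration) and fraction metabolized (fmet), each compared with control. Triplicate.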
# CYP2B6 = molecular target: T1, CYP2B6 (Homo sapiens, UniProt P20813); experiment: Inhibition of CYP2B6; type: biochemical
# T1 sequence (P20813 1-491): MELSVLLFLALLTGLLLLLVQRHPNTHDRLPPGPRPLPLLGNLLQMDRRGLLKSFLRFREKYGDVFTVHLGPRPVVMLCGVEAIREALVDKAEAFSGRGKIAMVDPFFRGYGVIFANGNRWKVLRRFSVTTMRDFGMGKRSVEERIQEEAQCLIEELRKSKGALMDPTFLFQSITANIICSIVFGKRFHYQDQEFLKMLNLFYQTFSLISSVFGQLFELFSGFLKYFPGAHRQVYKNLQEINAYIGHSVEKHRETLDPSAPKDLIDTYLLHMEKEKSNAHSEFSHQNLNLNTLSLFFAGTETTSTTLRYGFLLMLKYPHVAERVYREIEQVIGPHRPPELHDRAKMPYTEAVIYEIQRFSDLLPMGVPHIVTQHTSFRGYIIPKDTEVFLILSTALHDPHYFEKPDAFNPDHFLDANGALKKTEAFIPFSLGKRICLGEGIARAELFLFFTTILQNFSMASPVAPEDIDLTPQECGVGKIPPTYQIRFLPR
# In short: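 Recombinant human CYPs at 0.1 mg mL−1 protein, each with its probe substrate near Km: coumarin 100 μM (2A6), bupropion 100 μM (2B6), paclitaxel 60 μM (2C8), tolbutamide 200 μM (2C9), mephenytoin 100 μM (2C19), chlorzoxazone 200 μM (2E1). Incubated at 37 °C with or without test compound at 1, 10 or 100 μM. UHPLC-TQD-MS read-out; triplicate.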
# p110β = conditions: cited from earlier work
# MRP3 = MRP3 (Homo sapiens, UniProt O15438); experiment: M2 excretion in HeLa1A9 cells after shRNA knock-down of MRP3; type: cell-based; conditions: MRP3 silenced, p > 0.05
# In short: as §3
# UGT2B10 = UGT2B10 (Homo sapiens, UniProt P36537); experiment: Inhibition of UGT2B10; type: biochemical; conditions: PI-103 1, 10 and 100 μM
# In short: as §2
# p110γ = conditions: cited from earlier work
# UGT2B7 = molecular target: T2, UGT2B7 (Homo sapiens, UniProt P16662); experiment: Inhibition of UGT2B7; type: biochemical
# T2 sequence (P16662 24-529): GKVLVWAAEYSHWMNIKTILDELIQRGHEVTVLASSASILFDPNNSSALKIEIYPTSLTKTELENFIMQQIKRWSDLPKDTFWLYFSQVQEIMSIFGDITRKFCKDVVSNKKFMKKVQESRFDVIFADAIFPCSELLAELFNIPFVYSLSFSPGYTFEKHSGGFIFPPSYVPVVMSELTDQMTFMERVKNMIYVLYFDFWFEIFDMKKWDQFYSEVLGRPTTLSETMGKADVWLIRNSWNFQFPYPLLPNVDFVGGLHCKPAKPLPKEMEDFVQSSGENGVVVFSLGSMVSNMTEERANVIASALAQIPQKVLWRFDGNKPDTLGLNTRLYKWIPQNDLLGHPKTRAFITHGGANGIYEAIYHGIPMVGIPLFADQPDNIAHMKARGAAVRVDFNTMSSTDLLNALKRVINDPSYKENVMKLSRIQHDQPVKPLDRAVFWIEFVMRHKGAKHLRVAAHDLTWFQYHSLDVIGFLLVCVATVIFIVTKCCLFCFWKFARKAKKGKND
# In short: as §2
# mice = conditions: cited from earlier work
# UGT1A4, sequence (P22310 29-534): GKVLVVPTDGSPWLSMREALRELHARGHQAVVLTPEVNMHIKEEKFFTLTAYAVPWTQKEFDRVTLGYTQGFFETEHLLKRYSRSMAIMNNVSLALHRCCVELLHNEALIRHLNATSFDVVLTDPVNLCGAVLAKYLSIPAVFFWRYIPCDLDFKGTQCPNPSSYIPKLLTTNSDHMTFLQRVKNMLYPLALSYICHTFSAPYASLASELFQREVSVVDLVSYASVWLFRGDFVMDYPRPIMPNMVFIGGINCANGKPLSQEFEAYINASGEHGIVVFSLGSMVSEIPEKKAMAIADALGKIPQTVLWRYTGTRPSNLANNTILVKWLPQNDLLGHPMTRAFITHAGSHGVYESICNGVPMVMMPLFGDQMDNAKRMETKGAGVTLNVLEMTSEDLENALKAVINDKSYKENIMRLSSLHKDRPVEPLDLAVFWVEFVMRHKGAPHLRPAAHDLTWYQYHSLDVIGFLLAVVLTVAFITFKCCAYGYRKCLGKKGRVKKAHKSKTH
# UGT2B17, sequence (O75795 24-530): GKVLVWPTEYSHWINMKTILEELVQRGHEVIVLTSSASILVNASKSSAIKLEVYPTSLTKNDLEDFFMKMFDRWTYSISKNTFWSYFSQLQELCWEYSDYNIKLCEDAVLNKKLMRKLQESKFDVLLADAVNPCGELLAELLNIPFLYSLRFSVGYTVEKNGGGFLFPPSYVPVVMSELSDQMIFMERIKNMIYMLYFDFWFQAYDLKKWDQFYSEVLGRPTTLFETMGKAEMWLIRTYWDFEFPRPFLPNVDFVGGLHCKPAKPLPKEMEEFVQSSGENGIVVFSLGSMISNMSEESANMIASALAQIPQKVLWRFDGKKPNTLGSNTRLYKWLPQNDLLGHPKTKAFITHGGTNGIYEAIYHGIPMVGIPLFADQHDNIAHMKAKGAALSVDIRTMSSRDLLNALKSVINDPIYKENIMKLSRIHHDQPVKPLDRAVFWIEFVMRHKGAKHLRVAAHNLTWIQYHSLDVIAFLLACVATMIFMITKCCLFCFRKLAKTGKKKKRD
# UGT2B4, sequence (P06133 24-528): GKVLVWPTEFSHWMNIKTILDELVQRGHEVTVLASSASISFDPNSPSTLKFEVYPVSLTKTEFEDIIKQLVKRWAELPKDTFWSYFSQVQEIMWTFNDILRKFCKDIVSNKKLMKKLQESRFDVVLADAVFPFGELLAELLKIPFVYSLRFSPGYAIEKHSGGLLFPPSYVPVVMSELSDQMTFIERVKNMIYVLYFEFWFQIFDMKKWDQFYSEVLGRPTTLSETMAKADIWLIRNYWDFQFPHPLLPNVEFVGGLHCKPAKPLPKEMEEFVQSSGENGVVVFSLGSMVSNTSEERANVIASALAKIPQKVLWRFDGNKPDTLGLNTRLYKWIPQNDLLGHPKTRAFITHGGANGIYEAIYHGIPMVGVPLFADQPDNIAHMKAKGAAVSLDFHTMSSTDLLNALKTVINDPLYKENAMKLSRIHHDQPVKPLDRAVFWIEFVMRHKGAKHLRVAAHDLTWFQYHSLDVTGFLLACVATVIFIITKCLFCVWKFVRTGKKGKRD
# UGT1A9, sequence (O60656 26-530): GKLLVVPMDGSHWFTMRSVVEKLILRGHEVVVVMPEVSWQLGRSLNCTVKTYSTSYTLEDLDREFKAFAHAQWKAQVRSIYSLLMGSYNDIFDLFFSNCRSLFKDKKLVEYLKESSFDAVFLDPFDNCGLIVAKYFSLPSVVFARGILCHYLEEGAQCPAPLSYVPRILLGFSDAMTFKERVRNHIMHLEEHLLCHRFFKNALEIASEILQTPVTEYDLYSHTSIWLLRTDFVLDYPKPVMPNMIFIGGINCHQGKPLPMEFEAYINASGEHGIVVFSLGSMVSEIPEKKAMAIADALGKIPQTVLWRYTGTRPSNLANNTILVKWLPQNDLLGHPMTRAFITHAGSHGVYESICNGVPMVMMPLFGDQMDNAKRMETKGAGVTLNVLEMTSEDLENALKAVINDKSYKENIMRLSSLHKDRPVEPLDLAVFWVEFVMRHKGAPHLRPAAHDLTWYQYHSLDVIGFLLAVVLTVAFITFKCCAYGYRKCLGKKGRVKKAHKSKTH
# UGT2B10, sequence (P36537 24-528): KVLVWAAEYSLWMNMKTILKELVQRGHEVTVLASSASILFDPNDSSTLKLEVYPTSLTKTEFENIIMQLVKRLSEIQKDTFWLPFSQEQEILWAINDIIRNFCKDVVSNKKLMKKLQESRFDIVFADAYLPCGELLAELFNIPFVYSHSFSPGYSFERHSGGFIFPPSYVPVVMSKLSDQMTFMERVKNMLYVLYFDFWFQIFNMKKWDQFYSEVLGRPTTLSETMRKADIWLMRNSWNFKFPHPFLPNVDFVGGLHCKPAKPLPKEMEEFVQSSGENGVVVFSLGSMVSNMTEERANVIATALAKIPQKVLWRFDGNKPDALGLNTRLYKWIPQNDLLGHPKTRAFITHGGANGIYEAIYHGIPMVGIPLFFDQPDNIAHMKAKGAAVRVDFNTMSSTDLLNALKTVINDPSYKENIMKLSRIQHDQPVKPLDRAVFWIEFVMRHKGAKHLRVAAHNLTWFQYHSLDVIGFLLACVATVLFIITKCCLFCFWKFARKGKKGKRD
# CYP3A4, sequence (P08684 whole entry): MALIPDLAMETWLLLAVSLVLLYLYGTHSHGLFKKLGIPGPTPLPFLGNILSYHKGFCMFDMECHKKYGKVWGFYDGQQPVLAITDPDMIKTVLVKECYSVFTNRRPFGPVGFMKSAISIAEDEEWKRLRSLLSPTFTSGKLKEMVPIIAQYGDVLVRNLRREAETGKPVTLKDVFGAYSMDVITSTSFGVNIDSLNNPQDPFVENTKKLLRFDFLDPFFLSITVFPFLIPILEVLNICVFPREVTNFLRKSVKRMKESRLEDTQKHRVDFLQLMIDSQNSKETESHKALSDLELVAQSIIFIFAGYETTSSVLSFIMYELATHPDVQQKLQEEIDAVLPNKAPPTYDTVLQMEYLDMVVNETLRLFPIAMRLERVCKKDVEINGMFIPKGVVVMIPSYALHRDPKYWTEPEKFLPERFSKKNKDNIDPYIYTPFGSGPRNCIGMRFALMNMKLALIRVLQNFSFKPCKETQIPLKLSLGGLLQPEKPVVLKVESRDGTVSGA
# BCRP, sequence (Q9UNQ0 whole entry): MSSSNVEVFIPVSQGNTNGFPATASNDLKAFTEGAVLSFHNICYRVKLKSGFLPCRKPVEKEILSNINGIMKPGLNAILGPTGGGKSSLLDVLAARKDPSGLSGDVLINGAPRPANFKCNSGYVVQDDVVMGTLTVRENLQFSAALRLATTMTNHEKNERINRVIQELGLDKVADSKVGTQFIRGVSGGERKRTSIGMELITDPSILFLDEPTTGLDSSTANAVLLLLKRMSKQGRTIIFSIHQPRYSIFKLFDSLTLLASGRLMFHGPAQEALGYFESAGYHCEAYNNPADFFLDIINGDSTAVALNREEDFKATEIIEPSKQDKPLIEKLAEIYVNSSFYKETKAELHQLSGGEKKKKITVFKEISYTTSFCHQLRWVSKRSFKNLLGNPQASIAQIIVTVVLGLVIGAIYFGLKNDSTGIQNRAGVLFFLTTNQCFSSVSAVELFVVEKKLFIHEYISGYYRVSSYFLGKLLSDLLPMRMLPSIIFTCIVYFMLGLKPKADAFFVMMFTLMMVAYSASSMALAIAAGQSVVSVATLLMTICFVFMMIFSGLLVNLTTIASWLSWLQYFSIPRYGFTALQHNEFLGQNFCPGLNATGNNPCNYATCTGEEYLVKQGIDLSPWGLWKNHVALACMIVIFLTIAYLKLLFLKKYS
# UGT1A6, sequence (P19224 27-532): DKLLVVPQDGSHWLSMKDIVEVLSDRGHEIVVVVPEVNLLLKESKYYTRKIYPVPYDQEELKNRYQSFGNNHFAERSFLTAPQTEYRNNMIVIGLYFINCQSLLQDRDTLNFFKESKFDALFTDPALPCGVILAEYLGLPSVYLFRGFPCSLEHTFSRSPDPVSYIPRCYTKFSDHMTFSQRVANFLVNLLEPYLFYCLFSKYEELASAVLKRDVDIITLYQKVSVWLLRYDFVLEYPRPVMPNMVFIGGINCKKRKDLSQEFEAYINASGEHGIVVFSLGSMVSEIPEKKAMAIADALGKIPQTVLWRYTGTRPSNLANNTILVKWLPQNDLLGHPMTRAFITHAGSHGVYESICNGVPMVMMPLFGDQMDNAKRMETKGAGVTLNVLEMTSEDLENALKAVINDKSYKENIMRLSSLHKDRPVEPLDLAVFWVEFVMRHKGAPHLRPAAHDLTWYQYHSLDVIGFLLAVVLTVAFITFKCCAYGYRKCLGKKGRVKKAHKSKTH
# CYP3A5, sequence (P20815 whole entry): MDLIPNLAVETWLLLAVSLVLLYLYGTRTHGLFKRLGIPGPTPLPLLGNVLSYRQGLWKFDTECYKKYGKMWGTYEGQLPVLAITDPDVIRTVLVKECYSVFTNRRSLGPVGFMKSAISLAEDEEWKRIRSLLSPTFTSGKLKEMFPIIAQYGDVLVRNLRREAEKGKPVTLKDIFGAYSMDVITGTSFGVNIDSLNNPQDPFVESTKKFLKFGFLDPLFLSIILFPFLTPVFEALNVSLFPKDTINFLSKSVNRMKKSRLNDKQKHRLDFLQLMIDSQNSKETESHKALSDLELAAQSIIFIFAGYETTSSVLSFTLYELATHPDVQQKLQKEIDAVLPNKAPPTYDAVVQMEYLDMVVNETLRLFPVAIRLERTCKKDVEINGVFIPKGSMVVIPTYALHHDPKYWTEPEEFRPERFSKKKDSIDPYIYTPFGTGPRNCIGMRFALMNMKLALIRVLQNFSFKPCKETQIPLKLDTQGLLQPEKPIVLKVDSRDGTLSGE
smiles,measurement,setting,value
Oc1cccc(-c2nc(N3CCOCC3)c3oc4ncccc4c3n2)c1 [PI-103],IC50,p110α,[…]
same,inhibitory effect,CYP3A5,negligible or weak
same,inhibitory effect,UGT2B15,negligible
same,inhibitory effect,CYP3A4,negligible or weak
same,IC50,UGT1A9,16.6 ± 1.29 µM
same,IC50,UGT1A6,168 ± 15.3 µM
same,inhibitory effect,UGT2B4,negligible
same,Ki,UGT1A4,13.8 µM
same,maximal rate change (activation of UGT1A4),UGT1A4; TFP-N-glucuronidation,1.6 fold
same,inhibitory effect,UGT2B17,negligible
same,toxicity in HeLa cells,HeLa cells,no significant toxicities
same,reduction in fraction of metabolized (fmet) PI-103,BCRP,27.6%
same,IC50,CYP2B6,2.25 ± 0.28 µM
same,Ki,CYP2B6,0.64 ± 0.22 µM
same,residual activity,"CYP2B6; CYP2B6, 100 μM PI-103",29.70 % of the negative control
same,Type of inhibition,"CYP2B6; CYP2B6, bupropion",Mixed-type
same,α,"CYP2B6; CYP2B6, bupropion, mixed-type model (selected)",5.09 ± 4.48
same,IC50,p110β,0.088 µM
same,alteration in fmet value of PI-103,MRP3,9.2%
same,inhibitory effect,UGT2B10,negligible
same,IC50,p110γ,0.15 µM
same,IC50,UGT2B7,1.59 ± 0.21 µM
same,Ki,UGT2B7,1.35 ± 0.15 µM
same,Type of inhibition,"UGT2B7; UGT2B7, 4-MU",Noncompetitive
same,toxicity in mice,mice,little toxicity

# From article PMC9050161 (RSC Advances, 2020)
